Measured values from ChEMBL document CHEMBL2434859, “Targeting botulinum A cellular toxicity: a prodrug approach” (J Med Chem, 2013).
The source made the active and inactive calls. The rule behind the calls is not given here.

Tests used:
[1] = target: Botulinum neurotoxin type A (Clostridium botulinum (strain Hall / ATCC 3502 / NCTC 13319 / Type A), UniProt P0DPI1); assay: (§1) Inhibition of Clostridium botulinum A Hall BoNT LC/A in human induced pluripotent stem cell-derived neurons assessed as inhibition of intracellular SNAP-25 cleavage after 8 hrs by Western blot analysis; type: cell-based, Clostridium botulinum A str. Hall
Chain of Botulinum neurotoxin type A (P0DPI1 2-448 limits assumed): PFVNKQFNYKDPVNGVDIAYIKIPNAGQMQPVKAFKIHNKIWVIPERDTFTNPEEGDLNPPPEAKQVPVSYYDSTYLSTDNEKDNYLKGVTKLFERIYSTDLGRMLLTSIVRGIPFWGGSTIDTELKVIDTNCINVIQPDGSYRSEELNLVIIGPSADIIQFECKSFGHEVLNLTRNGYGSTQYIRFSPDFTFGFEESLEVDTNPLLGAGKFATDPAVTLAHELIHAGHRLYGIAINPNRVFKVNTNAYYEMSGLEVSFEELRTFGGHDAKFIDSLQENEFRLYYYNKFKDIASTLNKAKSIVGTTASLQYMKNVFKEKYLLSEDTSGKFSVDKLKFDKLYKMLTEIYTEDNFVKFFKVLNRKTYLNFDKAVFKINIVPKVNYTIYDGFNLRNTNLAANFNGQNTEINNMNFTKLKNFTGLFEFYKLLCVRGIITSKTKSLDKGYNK

[2] = Half life in culture media at 10 to 100 uM by LC/MS analysis; type: physicochemical; details: for t1/2: 100 µM
How it was run: (§2)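 Compound at 10–100 μM (1% DMSO) was held in PBS pH 7.4 or neurobasal medium. Aliquots were taken at timed intervals; medium samples were quenched in cold acetonitrile. A deuterated internal standard (1 μM) was added, and samples were read by LC/MS (C8, SIM) against calibration curves. Half-life came from an exponential decay fit.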

[3] = Half life in PBS buffer at 10 to 100 uM by LC/MS analysis; type: physicochemical; how it was run: as §2
[4] = target: Botulinum neurotoxin type A (Clostridium botulinum (strain Hall / ATCC 3502 / NCTC 13319 / Type A)) (UniProt P0DPI1); assay: as §1; type: cell-based; details: Clostridium botulinum A str. Hall
Chain of Botulinum neurotoxin type A (Clostridium botulinum (strain Hall / ATCC 3502 / NCTC 13319 / Type A)) (P0DPI1 2-448 limits assumed): as above

[5] = target: Botulinum neurotoxin type A (Clostridium botulinum (strain Hall / ATCC 3502 / NCTC 13319 / Type A)) (UniProt P0DPI1); assay: Inhibition of Clostridium botulinum A Hall BoNT LC/A in human induced pluripotent stem cell-derived neurons assessed as inhibition of intracellular SNAP-25 cleavage at 25 uM after 8 hrs by Western blot analysis relative to control; type: cell-based; details: Clostridium botulinum A str. Hall
[6] = target: Botulinum neurotoxin type A (Clostridium botulinum (strain Hall / ATCC 3502 / NCTC 13319 / Type A)) (UniProt P0DPI1); assay: Inhibition of Clostridium botulinum A Hall BoNT LC/A in human induced pluripotent stem cell-derived neurons assessed as inhibition of intracellular SNAP-25 cleavage after 8 hrs by Western blot analysis in presence of 0.01% Tween-80; type: cell-based; details: Clostridium botulinum A str. Hall
[7] = Cytotoxicity against human induced pluripotent stem cell-derived neurons assessed as SNAP-25 level at 25 uM after 8 hrs by Western blot analysis; details: induced pluripotent stem cell-derived neuron
[8] = Prodrug conversion in mouse Neuro2a cells assessed as release of AMC and 1-adamantylacetohydroxamic acid at 50 uM after 3 hrs by Alexa Fluor 488-conjugated wheat germ agglutinin/TOTO-3 staining-based laser scanning confocal microscopic analysis; type: ADME, cell-based; details: n2a
[9] = Cellular uptake in golgi apparatus of mouse Neuro2a cell assessed as release of AMC and 1-adamantylacetohydroxamic acid at 50 uM after 3 hrs by Alexa Fluor 488-conjugated wheat germ agglutinin/TOTO-3 staining-based laser scanning confocal microscopic analysis; type: ADME

Row | SMILES | EC50 ([1]; read-out: EC50) | t1/2 [2] | t1/2 [3] | also measured
1 | CCNC(=O)ONC(=O)CC12CC3CC(CC(C3)C1)C2 | > 100 µM | 15.1 h | 27.6 h | 
2 | O=C(CC12CC3CC(CC(C3)C1)C2)NOC(=O)Nc1ccc(F)cc1 | > 100 µM | 0.62 h | 0.9 h | 
3 | COc1ccc(NC(=O)ONC(=O)CC23CC4CC(CC(C4)C2)C3)cc1 | > 100 µM | 0.85 h | 1.1 h | 
4 | O=C(CC12CC3CC(CC(C3)C1)C2)NOC(=O)Nc1ccccc1 | > 100 µM | 0.76 h | 1.1 h | 
5 | COc1ccc(CNC(=O)ONC(=O)CC23CC4CC(CC(C4)C2)C3)cc1 | 42 µM | 11.2 h | 14 h | 
6 | CC1(C)ON=C(CC23CC4CC(CC(C4)C2)C3)O1 | > 100 µM | 10.2 h | 3.3 h | 
7 | CC(C)(C)NC(=O)ONC(=O)CC12CC3CC(CC(C3)C1)C2 |  |  | 72 h | EC50 [1]: ND(toxic)
8 | O=C(CC12CC3CC(CC(C3)C1)C2)NOC(=O)NCc1ccccc1 | 20 µM | 14.6 h | 17.6 h | inhibition [4]: Dose-dependent effect; inhibition [5]: 50%; inhibition [6]: Active
9 | CN(C)C(=O)ONC(=O)CC12CC3CC(CC(C3)C1)C2 | > 100 µM | 61 h | 149 h | 
10 | O=C(CC12CC3CC(CC(C3)C1)C2)NOC(=O)NCc1ccc(F)cc1 | 27 µM | 11.5 h | 11.5 h | 
11 | O=C(CC12CC3CC(CC(C3)C1)C2)NOC(=O)N1CCOCC1 | 37 µM | 33 h | 48 h | 
12 | COCCN(CCOC)C(=O)ONC(=O)CC12CC3CC(CC(C3)C1)C2 | > 100 µM | 48 h | 164 h | 
13 | O=C(CC12CC3CC(CC(C3)C1)C2)N(O)C(=O)NCc1ccccc1 |  |  |  | Activity [7]: Toxic
14 | COc1cc(NC(=O)ONC(=O)CC23CC4CC(CC(C4)C2)C3)cc(OC)c1 | > 100 µM | 1.6 h | 1.2 h | 
15 | Cc1cc(=O)oc2cc(NC(=O)ONC(=O)CC34CC5CC(CC(C5)C3)C4)ccc12 |  |  |  | inhibition [4]: Active; half-life at up to 100 µM ([2]; culture media): 4.5 h; Drug metabolism [8]: Active; Drug uptake [9]: Active
